In one data set the test system is bovine Capthesin B. The settings on record: read-out: bovine Cathepsin B IC50; cited from earlier work.
A further data set deals with plasmid (pBR322) DNA. In words: Electrophoresis mobility shift assay with plasmid DNA. The format is binding.
Data set [1] is described as follows: Stability in solution by 1H-NMR spectroscopy. The class given is physicochemical. As to conditions: D2O, PBS-D2O or neat DMSO-d6.
The test system of another data set is MDA-MB-231 cells. In words: ApoTox-Glo Triplex assay. The format is cell-based, human. The settings on record: 10.7 μM, 24 h.
Data set [2] deals with human breast adenocarcinoma cell line MCF7. Briefly: Cytotoxicity, MTT assay, MCF-7 cells. The format is cell-based. As to conditions: read-out: IC50 MCF-7, 24h incubation. The procedure, abridged:
(§1)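 Cells were kindly donated by a university culture unit. They were grown in DMEM with 10% FBS and 1% penicillin/streptomycin/amphotericin B at 37°C and 5% CO2. Monolayers (~5×10^4) were grown 72 h, then exposed 24 h to test compound (0–100 μM; diluted from fresh DMSO stock; final DMSO ≤0.6% v/v). MTT was added for 3.5 h, formazan dissolved in DMSO, and A570 read (690 nm background). IC50 is mean ±SE of three experiments, triplicate microcultures.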

Data set [3] concerns the target Human serum albumin (HSA) (Homo sapiens, UniProt P02768). In words: HSA tryptophan fluorescence quenching. The format is binding. The settings on record: HSA 10 μM, complex 10–100 μM. The procedure, abridged: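 HSA (10 μM) in phosphate buffer (pH 7.4) received ten successive additions from an 8 mM DMSO stock of test compound, giving final 10–100 μM. Trp emission was recorded at room temperature, 300–450 nm, excitation 295 nm, 240 s after each addition. Compound, buffer and DMSO fluorescence were negligible. Data were fitted to F0/F = 1 + KSV[Q].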

Data set [4] concerns non-tumorigenic human embryonic kidney cells HEK-293T. Briefly: Cytotoxicity, XTT assay, HEK-293T cells. The class given is cell-based. As to conditions: read-out: IC50 HEK-239T, 24h incubation. The procedure, abridged: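 Cells were maintained in DMEM with 100 U/mL penicillin, 100 μg/mL streptomycin and 10% FBS, humidified, 37°C, 5% CO2/[…]. Seeding was 5×10^3 cells/well in phenol red-free, antibiotic-free DMEM with 10% FBS and 2 mM L-glutamine, grown 24 h. Test compound (final 0.1–50 μM) was given for 24 h or 48 h. XTT (final 0.3 mg/mL) ran 4 h, read at 450 nm. Survival was taken as treated/untreated absorbance. IC50 is mean ±SE of three experiments, triplicate microcultures.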
For orientation: Tetrazolium dyes change colour on reduction, which living cells bring about.

Data set [5] has as its system human cervical carcinoma cell line HeLa. Briefly: Cytotoxicity, MTT assay, HeLa cells. The class given is cell-based. The settings on record: read-out: IC50 HeLa, 24h incubation, 1% DMSO stock diluted with medium. The method, boiled down:
as §1

The test system of data set [6] is human colon adenocarcinoma cell line HT-29. Briefly: Cytotoxicity, MTT assay, HT-29 cells. As to conditions: read-out: IC50 HT-29, 24h incubation. The class given is cell-based. The procedure, abridged: as §1
The subject of data set [7] is human breast adenocarcinoma MDA-MB 231 cell line. Briefly: Cytotoxicity, XTT assay, MDA-MB-231 cells. The class given is cell-based. As to conditions: read-out: IC50 MDA-MB-231, 24h incubation. The procedure, abridged: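 Cells kept adherent in DMEM with penicillin/streptomycin and 10% FBS (37°C, 5% CO2/[…]). Seeded at 5×10^3 cells/well in phenol red-free, antibiotic-free DMEM with 10% FBS and 2 mM L-glutamine, and grown 24 h. Test compound added at 0.1–50 μM final for 24 h. XTT added at 0.3 mg/mL final for 4 h, then A450 read. Survival is the treated/untreated absorbance ratio. IC50 given as mean (±SE) of three independent experiments, triplicate microcultures per concentration.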

The term IC50 denotes the concentration that inhibits the measured activity by half.

Chain of Human serum albumin (HSA) (P02768 25-609): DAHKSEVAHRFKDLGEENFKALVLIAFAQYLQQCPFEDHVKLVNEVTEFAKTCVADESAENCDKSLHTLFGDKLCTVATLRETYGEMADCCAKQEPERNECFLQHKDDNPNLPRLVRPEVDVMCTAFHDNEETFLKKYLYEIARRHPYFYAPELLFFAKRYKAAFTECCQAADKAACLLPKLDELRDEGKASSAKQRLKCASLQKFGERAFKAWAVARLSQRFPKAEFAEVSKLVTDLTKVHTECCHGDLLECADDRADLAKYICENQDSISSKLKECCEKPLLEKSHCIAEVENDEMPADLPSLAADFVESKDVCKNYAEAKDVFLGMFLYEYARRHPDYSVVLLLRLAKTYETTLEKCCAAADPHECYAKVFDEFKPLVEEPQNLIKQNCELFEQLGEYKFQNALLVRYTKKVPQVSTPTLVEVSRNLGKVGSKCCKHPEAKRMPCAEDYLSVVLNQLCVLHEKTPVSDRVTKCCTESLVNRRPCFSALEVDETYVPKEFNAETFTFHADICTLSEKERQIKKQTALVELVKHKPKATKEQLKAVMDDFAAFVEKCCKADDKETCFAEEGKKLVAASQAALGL

As to `Cc1ccc(C(C)C)cc1.[Cl][Ru]([Cl])[PH]12CN3CN(CN(C3)C1)C2` [RAPTA-C], in the data set on bovine Capthesin B, the IC50 is 2500 nM.
As for `Cc1ccccc1.[Cl][Ru]([Cl])[PH]12CN3CN(CN(C3)C1)C2` [RAPTA-T], the concentration for half-maximal inhibition (IC50) in the data set on bovine Capthesin B was 1500 nM.
Consider `N.N.[Cl][Pt][Cl]` [cisplatin, cis-diamminedichloroplatinum (II), reference compound], for which, in the data set with plasmid (pBR322) DNA (37°C, 20 h, Tris/HCl buffer, drug/DNA ratio up to 2.0), the “effect on electrophoretic mobility of plasmid DNA” value was “both increase and decrease the mobility of the OC and the CCC forms”.
With “G1-[[NCPh(o-N)Ru(η^6-p-cymene)Cl]Cl]4 [Compound 17]”, the “stability by 1H-NMR over 72 hours” value in data set [1] is “did not observe changes”. The same compound yielded a necrotic cells in the data set on MDA-MB-231 cells of 27%. In addition, the “reduction of MDA-MB-231 viability” value with MDA-MB-231 cells is listed as “ca. 58%”. In the data set on MDA-MB-231 cells, the “treated cells remaining viable” value is listed as 42%. For the same compound, the apoptotic cells in the data set with MDA-MB-231 cells (caspase-3/-7 activity) was found to be 16%. Besides, the IC50 is 6.9 ± 0.5 µM in [2]; 10.7 µM in [4]; 8.1 ± 0.4 µM in data set [5]; 5.6 ± 0.1 µM in [6]; 6.1 ± 1 µM in data set [7]. Besides, in the data set on plasmid (pBR322) DNA (metal/DNAbp ratio 2.0, pH 6, 7 and 8), the “interaction with plasmid DNA at acidic, neutral and basic pH” value is “do not interact with plasmid (pBR322) DNA”. Further, the “shape of Stern-Volmer plot F0/F versus [Q]” value in data set [3] is “positive deviation”.

Source of the values: publication PMC4863959 (Dalton transactions (Cambridge, England : 2003), 2016).
